Measured values: ChEMBL document CHEMBL1772942, “Synthesis and in vitro cytotoxic evaluation of N-alkylbromo and N-alkylphthalimido-isatins” (Bioorg Med Chem Lett, 2011)
pIC50: −log10 of the molar value.

Assays:
HCT-15 [1] = assay: Cytotoxicity against human HCT15 cells assessed as cell growth inhibition at 10 uM after 48 hrs by sulforhodamine B assay; format: functional; details: HCT-15, 48 h, read-out: GI
Outline: (§1)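 Cell lines from NCI, grown in RPMI-1640 (2 mM glutamine, pH 7.4, 10% fetal calf serum, penicillin) at 37 °C, 5% CO2, 90% RH, viability >98% by trypan blue. 1×10^5 cells/ml seeded, grown 24 h, then compound added at 10 or 100 µM (DMSO stocks diluted in medium with gentamycin) for 48 h. TCA fixation, SRB staining, OD 540 nm; % growth inhibition versus untreated growth, blank-subtracted.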

HEp-2 [2] = assay: Cytotoxicity against human Hep2 cells assessed as cell growth inhibition at 100 uM after 48 hrs by sulforhodamine B assay; format: functional; details: HEp-2, 48 h, read-out: GI; outline: as §1
HCT-15 [3] = assay: Cytotoxicity against human HCT15 cells assessed as cell growth inhibition at 100 uM after 48 hrs by sulforhodamine B assay; format: functional; details: HCT-15, 48 h, read-out: GI; outline: as §1
HEp-2 [4] = assay: Cytotoxicity against human Hep2 cells assessed as cell growth inhibition at 10 uM after 48 hrs by sulforhodamine B assay; format: functional; details: HEp-2, 48 h, read-out: GI; outline: as §1
A549 [5] = assay: Cytotoxicity against human A549 cells assessed as cell growth inhibition at 10 uM after 48 hrs by sulforhodamine B assay; format: functional; details: A549, 48 h, read-out: GI; outline: as §1
A549 [6] = assay: Cytotoxicity against human A549 cells assessed as cell growth inhibition at 100 uM after 48 hrs by sulforhodamine B assay; format: functional; details: A549, 48 h, read-out: GI; outline: as §1
THP-1 [7] = assay: Cytotoxicity against human THP1 cells assessed as cell growth inhibition at 10 uM after 48 hrs by sulforhodamine B assay; format: functional; details: THP-1, 48 h, read-out: GI; outline: as §1
THP-1 [8] = assay: Cytotoxicity against human THP1 cells assessed as cell growth inhibition at 100 uM after 48 hrs by sulforhodamine B assay; format: functional; details: THP-1, 48 h, read-out: GI; outline: as §1
COLO 205 = assay: Cytotoxicity against human COLO205 cells after 48 hrs by sulforhodamine B assay; format: functional, cell-based; details: COLO 205, 48 h
HCT-15 [9] = assay: Cytotoxicity against human HCT15 cells after 48 hrs by sulforhodamine B assay; format: functional, cell-based; details: HCT-15, 48 h
Outline: (§2)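 Sulforhodamine B assay on NCI-sourced cells in RPMI-1640/10% FCS, seeded at 1×10^5 cells/ml and left 24 h, then serial dilutions of 2×10^-2 M DMSO stocks in gentamycin medium added for 48 h (37 °C, 5% CO2). Cells fixed with cold TCA, SRB dye dissolved in Tris pH 10.4, OD read at 540 nm. IC50 is the concentration inhibiting 50% of cell viability.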

THP-1 [10] = assay: Cytotoxicity against human THP1 cells after 48 hrs by sulforhodamine B assay; format: functional, cell-based; details: THP-1, 48 h; outline: as §2
A549 [11] = assay: Cytotoxicity against human A549 cells after 48 hrs by sulforhodamine B assay; format: functional, cell-based; details: A549, 48 h; outline: as §2
PC-3 = assay: Cytotoxicity against human PC3 cells after 48 hrs by sulforhodamine B assay; format: functional, cell-based; details: PC-3, 48 h
HeLa = assay: Cytotoxicity against human HeLa cells after 48 hrs by sulforhodamine B assay; format: functional, cell-based
A549 [12] = assay: Cytotoxicity against human A549 cells assessed as cell growth inhibition at 1 uM after 48 hrs by sulforhodamine B assay; format: functional; details: A549, 48 h, read-out: GI
THP-1 [13] = assay: Cytotoxicity against human THP1 cells assessed as cell growth inhibition at 1 uM after 48 hrs by sulforhodamine B assay; format: functional; details: THP-1, 48 h, read-out: GI
HCT-15 [14] = assay: Cytotoxicity against human HCT15 cells assessed as cell growth inhibition at 1 uM after 48 hrs by sulforhodamine B assay; format: functional; details: HCT-15, 48 h, read-out: GI
Outline: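 NCI-sourced cells in RPMI-1640 (2 mM glutamine, 10% FCS, penicillin), >98% trypan-blue viable, seeded at 1 × 10^5 cells/ml and grown 24 h (37 °C, 5% CO2). DMSO stocks diluted in medium with gentamycin; 48 h exposure. TCA fixation 1 h at 4 °C, 0.4% SRB stain 30 min, dye dissolved in Tris pH 10.4, OD 540 nm. Blank-subtracted; inhibition relative to untreated growth (100%).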

HEp-2 [15] = assay: Cytotoxicity against human Hep2 cells assessed as cell growth inhibition at 1 uM after 48 hrs by sulforhodamine B assay; format: functional; details: HEp-2, 48 h, read-out: GI

| Compound | inhibition of growth at 10 µM (HCT-15 [1]) | inhibition of growth at 100 µM (HEp-2 [2]) | inhibition of growth at 100 µM (HCT-15 [3]) | inhibition of growth at 10 µM (HEp-2 [4]) | inhibition of growth at 10 µM (A549 [5]) | inhibition of growth at 100 µM (A549 [6]) | inhibition of growth at 10 µM (THP-1 [7]) | inhibition of growth at 100 µM (THP-1 [8]) | pIC50 (COLO 205) | pIC50 (HCT-15 [9]) | pIC50 (THP-1 [10]) | pIC50 (A549 [11]) | pIC50 (PC-3) | pIC50 (HeLa) | inhibition of growth at 1 µM (A549 [12]) | inhibition of growth at 1 µM (THP-1 [13]) | inhibition of growth at 1 µM (HCT-15 [14]) | inhibition of growth at 1 µM (HEp-2 [15]) |
| --- | --- | --- | --- | --- | --- | --- | --- | --- | --- | --- | --- | --- | --- | --- | --- | --- | --- | --- |
| O=C1C(=O)N(CCCBr)c2ccccc21 | 59% | 93% | 93% | 36% | 0% | 37% | 80% | 95% | < 4.00 | 4.86 | < 4.00 | < 4.00 | 4.82 | 5.11 |  |  |  |  |
| O=C1C(=O)N(CCCCBr)c2ccccc21 | 62% | 68% | 88% | 33% | 30% | 49% | 90% | 90% | 4.27 | 4.93 | 4.91 | < 4.00 | 4.96 | 5.34 |  |  |  |  |
| O=C1C(=O)N(CCCCCBr)c2ccccc21 | 62% | 81% | 91% | 40% | 0% | 40% | 85% | 91% | < 4.00 | 5.07 | 4.37 | < 4.00 | 4.94 | 5.26 |  |  |  |  |
| O=C1C(=O)N(CCCCCCBr)c2ccccc21 | 67% | 86% | 95% | 48% | 0% | 53% | 94% | 93% | < 4.00 | 4.91 | 4.58 | < 4.00 | 4.93 | 4.92 |  |  |  |  |
| O=C1C(=O)N(CCN2C(=O)c3ccccc3C2=O)c2ccccc21 | 3% | 68% | 86% | 10% | 18% | 43% | 9% | 96% |  |  |  |  |  |  |  |  |  |  |
| O=C1C(=O)N(CCCN2C(=O)c3ccccc3C2=O)c2ccccc21 | 1% | 30% | 58% | 11% | 0% | 1% | 8% | 96% |  |  |  |  |  |  |  |  |  |  |
| O=C1C(=O)N(CCCCN2C(=O)c3ccccc3C2=O)c2ccccc21 | 4% | 73% | 89% | 15% | 0% | 36% | 44% | 92% |  |  |  |  |  |  |  |  |  |  |
| O=C1C(=O)N(CCCCCN2C(=O)c3ccccc3C2=O)c2ccccc21 | 9% | 85% | 97% | 10% | 4% | 36% | 60% | 93% |  |  |  |  |  |  |  |  |  |  |
| O=C1C(=O)N(CCCCCCN2C(=O)c3ccccc3C2=O)c2ccccc21 | 49% | 90% | 91% | 39% | 0% | 14% | 96% | 95% | < 4.00 | 5.01 | < 4.00 | < 4.00 | 4.89 | 5.05 |  |  |  |  |
| O=C1C(=O)N(CCBr)c2ccccc21 | 4% | 71% | 89% | 14% | 38% | 44% | 14% | 96% |  |  |  |  |  |  |  |  |  |  |
| COc1cccc2c1C(=O)c1c(O)c3c(c(O)c1C2=O)C[C@@](O)(C(=O)CO)C[C@@H]3O[C@H]1C[C@H](N)[C@H](O)[C@H](C)O1 [DOXORUBICIN] |  |  |  |  |  |  |  |  |  |  |  |  |  |  | 55% | 96% |  |  |
| O=c1[nH]cc(F)c(=O)[nH]1 [FLUOROURACIL] |  |  |  |  |  |  |  |  |  |  |  |  |  |  |  |  | 31% |  |
| CO[C@@]12[C@H](COC(N)=O)C3=C(C(=O)C(C)=C(N)C3=O)N1C[C@@H]1N[C@@H]12 [MITOMYCIN] |  |  |  |  |  |  |  |  |  |  |  |  |  |  |  |  |  | 31% |
